Reference: ChEMBL document CHEMBL4308830, “Design, Synthesis, and Characterization of 4-Undecylpiperidine-2-carboxamides as Positive Allosteric Modulators of the Serotonin (5-HT) 5-HT2C Receptor” (J Med Chem, 2018)
The source made the active and inactive calls. No cut-off for these calls is given here.

Columns and labels:
[1] = biological target: T1, 5-hydroxytryptamine receptor 2C (Homo sapiens) (UniProt P28335); test: Positive allosteric modulation of human 5-HT2CR expressed in CHO cells assessed as 5-HT-induced intracellular calcium release at 1 nM preincubated for 15 mins followed by 5-HT addition by calcium-4 dye based FLIPR assay (reference value: 100%); format: functional, cell-based
T1 sequence (whole entry): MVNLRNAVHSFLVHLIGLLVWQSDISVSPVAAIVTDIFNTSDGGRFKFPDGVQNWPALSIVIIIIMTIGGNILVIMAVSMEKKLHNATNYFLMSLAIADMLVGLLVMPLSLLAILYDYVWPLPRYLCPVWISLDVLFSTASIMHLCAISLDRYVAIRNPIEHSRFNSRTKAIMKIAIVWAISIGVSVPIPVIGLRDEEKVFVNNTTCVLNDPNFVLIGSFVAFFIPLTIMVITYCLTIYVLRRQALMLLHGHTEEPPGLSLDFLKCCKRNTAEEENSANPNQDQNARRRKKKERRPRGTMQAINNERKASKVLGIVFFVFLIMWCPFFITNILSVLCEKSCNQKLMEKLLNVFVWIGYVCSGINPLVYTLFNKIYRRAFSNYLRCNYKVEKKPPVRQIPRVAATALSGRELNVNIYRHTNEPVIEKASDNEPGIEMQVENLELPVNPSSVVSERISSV
Summary of the method: (§1)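 CHO cells stably expressing human unedited INI 5-HT2CR were plated, serum-starved 3 h, then loaded with Calcium 4 dye plus 2.5 mM probenecid (60 min 37 °C, then 15 min RT). Compound (1 nM) was added; the read after this addition gave intrinsic agonism. 5-HT (10 pM–10 μM) followed 15 min later. FLIPR-TETRA: 10 s baseline, 1 s reads for 120 s after compound and 360 s after 5-HT. Emax came from 4-parameter fits, ≥3 biological replicates in triplicate.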

[2] = biological target: T1, 5-hydroxytryptamine receptor 2C (Homo sapiens); test: Intrinsic agonist activity at human 5-HT2CR expressed in CHO cells assessed as induction of intracellular calcium release at 1 nM incubated for 15 mins measured every 1 sec for 120 secs by calcium-4 dye based FLIPR assay; format: functional, cell-based; summary of the method: as §1
CHO = test: Cytotoxicity against CHO cells at 0.1 to 1000 nM after 1 hrs by LDH release assay; format: cell-based, Cricetulus griseus; conditions: chinese hamster, 1 µM
Summary of the method: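 Lactate dehydrogenase release assay for cytotoxicity, compounds tested at 0.1 nM and 1 μM.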

| Emax [1] [%] | Activity [2] | SMILES | Activity (CHO) |
| --- | --- | --- | --- |
| 89.6 | inactive | O=C(N[C@H](CO)[C@H](O)c1ccccc1)[C@H]1C[C@@H](CCC2CCCCC2)CCN1 | Non-Toxic |
| 114 | inactive | CCCCCCCCCCC[C@@H]1CCN[C@H](C(=O)NC[C@H](O)CCl)C1 | Non-Toxic |
| 104 | inactive | O=C(N[C@H](CO)[C@H](O)c1ccccc1)[C@H]1C[C@@H](C2CCCCC2)CCN1 | Non-Toxic |
| 85.1 | inactive | CCCCCCCCCCC[C@@H]1CCN[C@H](C(=O)N[C@H](CO)[C@H](O)c2ccccc2)C1 | Non-Toxic |
| 105 | inactive | O=C(N[C@H](CO)[C@H](O)c1ccccc1)[C@@H]1C[C@H](C2CCCCC2)CCN1 | Non-Toxic |
| 107 | inactive | CC1CCC(CC[C@@H]2CCN[C@H](C(=O)N[C@@H](CO)[C@@H](O)c3ccccc3)C2)CC1 (stereo partly drawn) |  |
| 116 | inactive | CC1CCC(CC[C@H]2CCN[C@@H](C(=O)N[C@@H](CO)[C@@H](O)c3ccccc3)C2)CC1 (stereo partly drawn) |  |
| 106 | inactive | CCCCCCCCCCC[C@@H]1CCN[C@H](C(=O)NC[C@@H](O)CO)C1 |  |
| 114 | inactive | CCCCCCCCCCC[C@@H]1CCN[C@H](C(=O)NC[C@H](O)CO)C1 |  |
| 99.6 | inactive | CCCCCCCCCCC[C@@H]1CCN[C@H](C(=O)N[C@@H](CO)C(=O)OC)C1 |  |
| 109 | inactive | CCCCCCCCCCC[C@@H]1CCN[C@H](C(=O)N[C@@H](CO)[C@@H](O)c2ccccc2)C1 |  |
| 112 | inactive | CCCCCCCCCCC[C@@H]1CCN[C@H](C(=O)N[C@@H](CO)[C@H](C)O)C1 |  |
| 102 | inactive | CCCCCCCCCCC[C@@H]1CCN[C@H](C(=O)N[C@@H](Cc2cc3ccccc3[nH]2)C(=O)OC)C1 |  |
| 104 | inactive | CCCCCCCCCCC[C@@H]1CCN[C@H](C(=O)N[C@@H](Cc2ccc(O)cc2)C(=O)OC)C1 |  |
| 102 | inactive | CCCCCCCCCCC[C@@H]1CCN[C@H](C(=O)N[C@H](C(=O)OC)[C@H](C)O)C1 |  |
| 111 | inactive | CCCCCCCCCCC[C@@H]1CCN[C@H](C(=O)N[C@H](CO)[C@@H](C)O)C1 |  |
| 102 | inactive | CCCCCCCCCCC[C@H]1CCN[C@@H](C(=O)N[C@@H](CO)[C@@H](O)c2ccccc2)C1 |  |
| 93.9 | inactive | CCCCCCCCCCC[C@H]1CCN[C@@H](C(=O)N[C@H](CO)[C@H](O)c2ccccc2)C1 |  |
| 108 | inactive | CCCCCCCCCCC[C@@H]1CCN[C@H](C(=O)NCCO)C1 (relative stereo) | Non-Toxic |
| 108 | inactive | CCCCCCCCCCC[C@@H]1CCN[C@H](C(=O)NC(CO)CO)C1 (relative stereo) | Non-Toxic |
| 107 | inactive | CCCCCCCCCCC[C@@H]1CCN[C@H](C(=O)NCCN2CCOCC2)C1 (relative stereo) |  |
| 109 | inactive | CCCCCCCCCCC[C@@H]1CCN[C@H](C(=O)O)C1 (relative stereo) |  |

| SMILES | Emax [1] [%] | Activity [2] | Activity (CHO) |
| --- | --- | --- | --- |
| O=C(N[C@H](CO)[C@H](O)c1ccccc1)[C@@H]1C[C@H](CCC2CCCCC2)CCN1 | 96 | inactive |  |
